# In paper PMC6694902 (Journal of Taibah University Medical Sciences, 2017):
# “And” between values parts separate entries of the source, which are not always exact repeats. Equal entries are not always repeated.
# Tests used:
# [1] = tested on: Klebsiella pneumoniae (MTCC 109); conditions: reported earlier by the authors ref 6; cited from earlier work
# [2] = tested on: Staphylococcus aureus (res); assay: Minimum inhibitory concentration; type: cell-based; conditions: 31.25–500 µg/mL tested, 37 °C, 18–24 h
# Outline: (§1)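 MIC was determined in nutrient agar wells seeded with bacteria (McFarland 0.5, 1.5 × 10^6 CFU/mL). E. coli (res) and S. aureus (res) were clinical isolates; K. pneumoniae was MTCC 109. DMF stocks at 1 mg/mL were diluted two-fold to five levels (31.25–500 µg/mL) in wells, with amoxicillin and ampicillin as references. Plates were incubated at 37 °C for 18–24 h.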
# [3] = tested on: Candida albicans (MTCC 3017); assay: Agar well diffusion, zone of inhibition; type: cell-based; conditions: mean ± S.D., n = 6
# Outline: (§2)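 Agar well diffusion on Sabouraud dextrose agar. C. albicans MTCC 3017 came from IMTECH; C. neoformans was an Utkal University strain. Plates were seeded with 1.5 × 10^6 CFU/mL suspensions (McFarland 0.5). Test compounds were dissolved in DMF (1 mg/mL stock) and loaded into wells, with fluconazole as reference. Incubation was 37 °C for 18–24 h, and zones were measured.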
# Cryptococcus neoformans [4] = assay: Minimum inhibitory concentration; type: cell-based; conditions: 31.25–500 µg/mL tested, 37 °C, 18–24 h
# Outline: (§3)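 MIC was determined in agar wells on Sabouraud dextrose agar seeded with the fungal strain (McFarland 0.5, 1.5 × 10^6 CFU/mL). DMF stocks at 1 mg/mL were diluted two-fold to five levels (31.25–500 µg/mL) and loaded into wells, with fluconazole as reference. After 18–24 h at 37 °C, the lowest inhibitory concentration was taken as the MIC.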
# [5] = tested on: Klebsiella pneumoniae (MTCC 109); assay: Agar well diffusion, zone of inhibition; type: cell-based; conditions: mean ± S.D., n = 6
# Outline: (§4)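 Agar well diffusion on nutrient agar. K. pneumoniae MTCC 109 came from IMTECH; S. aureus (res) was an Utkal University isolate. Plates were seeded with 1.5 × 10^6 CFU/mL suspensions (McFarland 0.5). Test compounds were dissolved in DMF (1 mg/mL stock) and placed in wells, with amoxicillin and ampicillin as references. Plates were kept at 37 °C for 18–24 h, then zones were read.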
# [6] = DPPH radical scavenging assay; type: biochemical; conditions: mean ± S.D., n = 3; for IC50 (DPPH radical scavenging): graphically determined
# Outline: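 DPPH scavenging, a modified method, was read as absorbance at 517 nm for test compounds at several concentrations. BHT served as standard, and DPPH in methanol served as control. Percent inhibition was calculated from control and sample absorbances, and IC50 was obtained graphically. Data were analysed by one-way ANOVA with Dunnett's post hoc test.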
# Escherichia coli (res) [7] = assay: Agar well diffusion, zone of inhibition; type: cell-based; conditions: mean ± S.D., n = 6; resistant to norfloxacin, ofloxacin, ampicillin, cefixime, nitrofurantoin
# Outline: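 Clinical isolate from a faecal sample (Bhubaneswar hospital). Nutrient agar plates were seeded with a 1.5 × 10^6 CFU/mL suspension matched to McFarland 0.5. Test compound was loaded into the agar wells from a DMF stock (1 mg/mL). Plates were incubated at 37 °C for 18–24 h and the inhibition zone was read. Amoxicillin and ampicillin were the reference antibiotics.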
# [8] = tested on: Klebsiella pneumoniae (MTCC 109); assay: Minimum inhibitory concentration; type: cell-based; conditions: 31.25–500 µg/mL tested, 37 °C, 18–24 h
# Outline: as §1
# Cryptococcus neoformans [9] = assay: Agar well diffusion, zone of inhibition; type: cell-based; conditions: mean ± S.D., n = 6
# Outline: as §2
# [10] = tested on: Staphylococcus aureus (res); assay: Agar well diffusion, zone of inhibition; type: cell-based; conditions: mean ± S.D., n = 6; resistant to norfloxacin, ofloxacin, ampicillin, cefotaxime
# Outline: as §4
# [11] = tested on: Candida albicans (MTCC 3017); assay: Minimum inhibitory concentration; type: cell-based; conditions: 31.25–500 µg/mL tested, 37 °C, 18–24 h
# Outline: as §3
# Escherichia coli (res) [12] = assay: Minimum inhibitory concentration; type: cell-based; conditions: 31.25–500 µg/mL tested, 37 °C, 18–24 h
# Outline: as §1
Compound,antibacterial activity against K. pneumoniae [1],"Minimum inhibitory concentration (MIC), S. aureus (res) [2]","zone of inhibition, C. albicans [3]","Minimum inhibitory concentration (MIC), C. neoformans (Cryptococcus neoformans [4])","zone of inhibition, K. pneumoniae [5]",% Inhibition (DPPH) ([6]; Conc. 10 μg/mL),% Inhibition (DPPH) ([6]; Conc. 30 μg/mL),% Inhibition (DPPH) ([6]; Conc. 50 μg/mL),% Inhibition (DPPH) ([6]; Conc. 70 μg/mL),IC50 (DPPH radical scavenging) [6],"zone of inhibition, E. coli (res) (Escherichia coli (res) [7])","Minimum inhibitory concentration (MIC), K. pneumoniae [8]","zone of inhibition, C. neoformans (Cryptococcus neoformans [9])","zone of inhibition, S. aureus (res) [10]","Minimum inhibitory concentration (MIC), C. albicans [11]","Minimum inhibitory concentration (MIC), E. coli (res) (Escherichia coli (res) [12])"
"COc1ccc(/N=C/c2cc(/N=N/c3cccc([N+](=O)[O-])c3)ccc2[O][Co][O]c2ccc(/N=N/c3cccc([N+](=O)[O-])c3)cc2/C=N/c2ccc(OC)cc2)cc1 [5a(Co Lig2), bis[2-{(E)-(4-methoxyphenylimino)methyl}-4-{(E)-(3-nitrophenyl)diazenylphenoxy}cobalt]]",significant antibacterial activity,–,–,–,–,–,–,–,–,–,–,–,–,–,–,–
"Cc1cc(N=Nc2ccc([O][Cu][O]c3ccc(N=Nc4ccc(Br)c(C)c4)cc3C=Nc3nc(-c4ccc(Cl)cc4)cs3)c(C=Nc3nc(-c4ccc(Cl)cc4)cs3)c2)ccc1Br [Compound 6e, Bis[4-{(4-bromo-3-methylphenyl)diazenyl}-2-{(4-(4-chlorophenyl)thiazol-2-ylimino)methyl}phenoxy] copper,]",–,62.5 µg/mL,11.17 ± 6.21 mm,250 µg/mL,15.83 ± 2.23 mm,31.24 ± 0.06%,41.31 ± 0.02%,51.77 ± 0.08%,79.89 ± 0.04%,46 ± 0.98 µg/mL,14.83 ± 2.56 mm,31.25 µg/mL,10.5 ± 1.52 mm,14.5 ± 1.52 mm,250 µg/mL,62.5 µg/mL
Bis[{4-((4-bromo-3-methylphenyl)diazenyl)-2-((4-phenylthiazol-2-limino)methyl)phenoxy}] cobalt [Compound 6a],–,31.25 µg/mL,12.83 ± 2.23 mm,125 µg/mL,16.17 ± 1.94 mm and 16.17 ± 1.94^∗ mm,29.72 ± 0.07%,43.32 ± 0.11%,63.44 ± 0.07 %,83.02 ± 0.06%,36 ± 0.56 µg/mL,16.67 ± 2.34 mm and 16.67 ± 2.34^∗ mm,31.25 µg/mL,13.67 ± 2.94 mm,20.83 ± 1.84 mm and 20.83 ± 1.84^∗ mm,31.25 µg/mL,31.25 µg/mL
